Test results taken from ChEMBL document CHEMBL4513216, “Probing the Open Global Health Chemical Diversity Library for Multistage-Active Starting Points for Next-Generation Antimalarials” (ACS Infect Dis, 2020).

Assay: Toxicity liver stage against HepG2, at 10uM
Assay type: cell-based
Design: test concentration 10 uM, cell line HepG2-A16-CD81EGFP
Conditions: human, HepG2-A16-CD81EGFP cells; read-out: INHIBITION
How it was run: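 Uninfected HepG2-A16-CD81EGFP cells, 3 × 10^3 per well, 1536-well, plated on prespotted compound at 10 μM final, parasite-free screening media added to match infected plates; puromycin 10 μM positive, DMSO 0.5% negative; run in parallel with 48 h PbLuc assay at 37 °C, 5% CO2; viability by CellTiter-Glo luminescence, normalized to controls.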

Structure (SMILES) | cytotoxicity at 10 µM [%]
Cc1occc1CNC(=O)C1CCN(C(=O)OC(C)(C)C)C1 (stereo unspecified) | 3.67
Cc1c(NC(C)C(C)C)cccc1C(=O)NCc1cnn(C)c1 (stereo unspecified) | 27
CCCS(=O)(=O)N1Cc2nccn2CC(CN(C)C)C1 (stereo unspecified) | -106
O=C(NCC1(CO)CC1)c1cccc2ccccc12 | -12.5
Cn1c(Cn2cccn2)nnc1C1CCN(Cc2ccccc2Cl)CC1 | -0.4
O=C(NCCCO)Nc1cccc(Cl)c1F | 2.79
Cc1cccn2cc(C[S+]([O-])Cc3noc(C(C)C)n3)nc12 (stereo unspecified) | 6.13
Cc1ccc(N2CCc3ncc(CNc4ccccn4)n3CC2)nn1 | 5.41
Cc1c2ncn(CC(=O)NC(C)C)c(=O)c2nn1C | -5.26
O=C(NCCCN1CCOCC1)Nc1cnc2cc(Cl)ccc2c1O | 1.29
Cc1ccc(CN2CCC3(CCCN3C(=O)C(C)C)CC2)o1 | -5.9
Cc1ccc(CC(=O)N2CCCC(c3cc(C(N)=O)[nH]n3)C2)cn1 (stereo unspecified) | -14.2
Cc1ccc(CN2CCC(c3nnc(CN4CCCCC4)n3C)CC2)o1 | -5.1
CN(C)c1ccc(CCNC(=O)NCc2ccc(N(C)C)nc2)cc1 | -11.2
Cc1ccc(C(=O)N2CCC3(CCN3Cc3ccc(F)cc3)C2)cn1 (stereo unspecified) | -116
Cc1cc(C#N)ccc1S(=O)(=O)NCc1cnc(N(C)C)n1C | -2.64
CC(C)N(Cc1ccccn1)C(=O)CCOc1cccc(F)c1 | 4.58
COc1cccc(OCC2CCCN(C(=O)c3cnn(C)c3)C2)c1 (stereo unspecified) | -21.4
COc1cccc(C(O)CN2CCN(C(=O)c3ccsc3)CC2)c1 (stereo unspecified) | -48.1
Cc1nc(-c2ccc(F)c(F)c2)cc(C2CCNCC2)n1 | 2.04
CC(=O)Nc1ncc(S(=O)(=O)N2CCN(C3CCCCC3)CC2)s1 | -4.5
CCN(C)c1ccc(CNC(=O)c2ccc(NC(N)=O)cc2)cc1F | 7.52
O=C(CN1CCC(C(=O)c2cc(F)ccc2F)CC1)NC1CCCC1 | 4.93

Structure (SMILES) | cytotoxicity at 10 µM [%]
Cc1ccc2nc(CN3CCC(O)(Cn4ccnc4)CC3)cc(O)c2c1 | -47.8
Cc1nc(C2CCCN2CC(=O)NCCOc2ccc(F)cc2)no1 (stereo unspecified) | -9.63
O=C(CC1CCCC1)N1CCN2C[C@@H](CO)[C@H](c3ccccc3)[C@H]2C1 | -4.73
CC(C)Cc1ccc(C(=O)Cn2cnnc2[S+](C)[O-])cc1 (stereo unspecified) | -7.08
O=C(NCC1CCCO1)c1cc(-c2cccnc2)c2cnccc2n1 (stereo unspecified) | 15.2
Cc1nc(CN2CCCC(c3nc(C)n4c(C)c(C)sc34)C2)co1 (stereo unspecified) | -21.7
COCCN(Cc1cnn(C)c1)CC1CCN(C(C)C)CC1 | -9
c1ccc(CN2CCn3c(Cn4cncn4)cnc3C2)nc1 | -70.7
CN(C)C1(CNC(=O)Cc2ccc(F)cc2)CCOCC1 | 6.03
CCC(=O)N1CCCCC1c1nc(O)c2c(n1)CN(S(C)(=O)=O)CC2 (stereo unspecified) | 5
CC(=O)Nc1nc(C(=O)NC(C)c2cccnc2)cs1 (stereo unspecified) | -4.21
CCN1CCC(CNC(=O)Nc2cc(C)on2)C1 (stereo unspecified) | -7.33
CC(c1nc(C2CC2)no1)N1CCN(CCN2CCCC2=O)CC1 (stereo unspecified) | -10.9
CCOc1ccc(CN2CCC(c3ccn[nH]3)C2)cc1CO (stereo unspecified) | 0.845
CC(C)Cn1c(=O)n(CCn2cc(Cl)cn2)c2cc(C(=O)O)cnc21 | 3.72
O=C(Nc1ccccn1)c1csc(NC2CCCC2)n1 | 9.09
CN1CCCN(c2nccc(-c3c[nH]nc3C3CCCCC3)n2)CC1 | 0.746
CNC(=O)[C@@]12CCO[C@@H]1CCN(S(=O)(=O)c1ccccc1F)C2 | -71.2
CCN(Cc1cccc(C(N)=O)c1)c1ccccc1 | 2.91
CCc1nnc(C2Cc3ccccc3CN2Cc2nc(C)no2)o1 (stereo unspecified) | -7.78
Cc1ncccc1Oc1ncnc(N2CCCC(O)(CO)CC2)c1C (stereo unspecified) | 4.3
CC(=O)N1CCN(c2cc(C3CN(C(C)=O)CCO3)nc(C)n2)CC1 (stereo unspecified) | -22.8
CNC(=O)c1cc2c(nc1NCC1CC1)CCN(c1ccncn1)CC2 | 3.17

Structure (SMILES) | cytotoxicity at 10 µM [%]
CC/C=C(\C)CN1CCC(CNC(=O)c2ccc(=O)[nH]c2)CC1 | 8.06
COc1ccc(F)c(-c2ncccc2C(=O)N2C[C@@H]3CC[C@H]2C3)c1 | -6.12
COCCN1CCN(Cc2csc(-c3cnn(C)c3)n2)CC1 | -9.71
O=C1CCC(=O)c2oc3ccccc3c2N1 | 4.34
O=C(COCC1CC1)Nc1cc(S(=O)(=O)NC2CC2)ccc1F | -7.63
Cc1cc(C)cc(N2CCN(Cc3cccnc3)CC2=O)c1 | 5.02
O=C(CC1C=CCC1)Nc1ncn(CC(=O)N2CCCCCC2)n1 (stereo unspecified) | -3.72
Cc1cc(C(=O)N2C[C@H]3CCC[C@@]3(CO)C2)c2ccc(F)cc2n1 | 5.78
COCc1nc(C(=O)N2CCCC2c2ccc(OC)cc2)cs1 (stereo unspecified) | -3.81
COC(=O)NCC(=O)NCC1(c2c(F)cccc2F)CCCC1 | -3.56
CC(C)N(C)Cc1cnc2n1CCN(Cc1cccc(F)c1)C2 | -2.92
C=C1C(C)(C)[C@@H]2CC[C@]1(C(=O)N1CCC(n3cc(CO)nn3)CC1)C2 | -7.73
Cc1cc(Oc2ccccc2)nc(C2CCCCN2)n1 (stereo unspecified) | -2.64
COc1ncccc1CN1C[C@H]2C[C@@H](C(=O)NCC3CC3)N(C)[C@H]2C1 | -2.54
O=C1CC(c2cccc(Cl)c2)c2snc(C(=O)O)c2N1 (stereo unspecified) | 2.91
CN1CCN(CC2CN(CC3CC3)Cc3nccn3C2)CC1 (stereo unspecified) | -76.1
CCSCCNc1cc(C)nc2c(C)c(C)nn12 | 5.88
NC(=O)C1CCN(CC(=O)N2CCCC2c2ccsc2)CC1 (stereo unspecified) | -11.4
COCCn1cnc2ccc(NC(=O)c3ccc(OC)cc3)cc2c1=O | -6.78
OCCOc1ccc(NCc2cc(F)cc3cccnc23)cn1 | -4.46
COc1cc2nc(C)n(CC(=O)NCCN(C)C)c(=O)c2cc1OC | -7.18
CC(C)CSCCCNC(=O)C1CCOC1 (stereo unspecified) | -5.81
CC(=O)N1CCCC1c1cccc(Cc2ccccc2Cl)n1 (stereo unspecified) | 1.58

Structure (SMILES) | cytotoxicity at 10 µM [%]
CN(C)C(=O)CCC1CCCN(Cc2cccc(-c3ccccn3)c2)C1 (stereo unspecified) | 3.45
Cc1c[nH]nc1C1CCN(C(=O)C2CCC2)CC1 | 5.33
CNc1nc(C(=O)N2CCn3nc(C(=O)OC)cc3C2)cs1 | -8.61
CC(c1ccc(C(=O)NCCc2nc(N)cc(O)n2)o1)N1CCCCC1 (stereo unspecified) | -8.9
CCS(=O)(=O)c1ccc2c(c1)OCCCO2 | -2.3
O=C(O)[C@@]12CN(c3cnccn3)C[C@@H]1CN(C1CCCC1)C2 | -10.3
Cc1n[nH]c(SCCNC2CCN(c3nc4ccccc4s3)CC2)n1 | -6.92
COc1cccc(OC2CN(C(=O)c3cc(CC(C)C)nn3C)C2)c1 | 53.2
C=Cc1ccc(C(=O)N2CCCC(Nc3ccc(OC)cc3)C2)cc1 (stereo unspecified) | -12
O=C(NCC1(Sc2ccccc2)CC1)c1ccc(=O)[nH]n1 | 1.52
CC(=O)NCC(=O)N1CCCC2(CCC(=O)N(CCc3c[nH]cn3)C2)C1 (stereo unspecified) | 2.77
CCC(NCCn1cccn1)C(=O)Nc1cc(C)on1 (stereo unspecified) | 13.4
CS(=O)(=O)N1CCCC(C(=O)Nc2cnn(Cc3ccc(Cl)cc3)c2)C1 (stereo unspecified) | -6.5
N#Cc1ccccc1N1CCCN(C(=O)NCc2cc[nH]n2)CC1 | 0.428
Cc1cc(C)cc(NC(=O)CC2CN(Cc3ccccc3)CCO2)c1 (stereo unspecified) | -8.46
COCC(=O)N1C[C@H]2CN(Cc3csc(C)n3)C(=O)[C@H]2C1 | -77.2
Cc1ccc(CC(=O)N2CCN(c3nccs3)CC2)s1 | -13
Cc1cccc(NC(=O)[C@@H]2CCCN2Cc2nc(C)c(C)o2)n1 | -4.34
CC(C)c1cc2c(O)nc(CSCC(=O)O)nc2s1 | -4.61
CC(C)n1cnc(C2CN(C)c3ccc(C(=O)NC4CCCC4)cc32)n1 (stereo unspecified) | 10.4
CC(Cn1ccnc1)NC(=O)C1(c2cccc(Cl)c2)CC1 (stereo unspecified) | -19.3
CC(C)c1cc(C2CCCN2C(=O)CN2C(=O)OC(C)(C)C2=O)no1 (stereo unspecified) | -7.71
CC(c1ccccc1)n1c(SCC(=O)O)nnc1-c1ccccc1Cl (stereo unspecified) | 1.31

Structure (SMILES) | cytotoxicity at 10 µM [%]
Cc1cc(N(C)C)nc(N2CCN(Cc3nccn3C)CC2)n1 | -4.05
CNC(=O)C1(C)CCCN(c2cnccn2)C1 (stereo unspecified) | -25.3
CN1CCCC1CNC(=O)CCCOc1cccc(Br)c1 (stereo unspecified) | -11.3
Cc1cc(C)n(-c2nc(C(=O)NCCS(=O)(=O)N3CCCCC3)cs2)n1 | -10.3
Cc1nn(C)c(N(C)C)c1CNC1CCCCNC1=O (stereo unspecified) | 7.76
O=C(c1ccc2ncsc2c1)N1CCC(C(=O)O)(n2cccn2)CC1 | 6.01
CCCc1n[nH]c(C2CN(Cc3ncc[nH]3)CCO2)n1 (stereo unspecified) | 4.69
CC(C)c1cnc(CN(C)C2CCN(CCn3cc(C#N)cn3)C2)o1 (stereo unspecified) | -4.98
CC(C)(C)C(NCC(=O)N1CCNC(=O)C1)c1ccccc1 (stereo unspecified) | -10.7
OC[C@@H]1CCCN1Cc1cn(C2CCN(C3CCCC3)CC2)nn1 | -3.73
c1ccc(COC2CCN(Cc3cc4n(n3)CCCNC4)CC2)nc1 | 2.59
CNC(=O)CN(C)C(=O)c1ccc(-c2nc(C)cs2)cc1 | -7.77
CC[C@@H]1N(Cc2cccnc2)CCC[C@]12CCC(=O)N2C | -0.213
CCN(Cc1noc(CC(C)C)n1)Cc1ccccc1Cl | -50.6
CCS(=O)(=O)N1C[C@H]2CCC[C@@]2(COc2ccccn2)C1 | -4.09
CN1CCCC1CCn1ccnc1-c1nc(-c2ccccc2)no1 (stereo unspecified) | -5.35
Cc1nc(CNC(=O)NCc2cccnc2N(C)C)cs1 | -2.15
O=C1N(Cc2ccccn2)C[C@H]2CN(S(=O)(=O)c3ccccc3)CCN12 | 4.97
O=C(Cc1ccc(F)cc1)N1CCn2cc(Cn3cccn3)nc2C1 | 4.58
